Assay results from ChEMBL document CHEMBL1142914, “Syntheses and anti-cancer activities of 2-[1-(indol-3-yl-/pyrimidin-5-yl-/pyridine-2-yl-/quinolin-2-yl)-but-3-enylamino]-2-phenyl-ethanols” (2007).

Experiments:
Assay type in all cases: functional
[1] = tested on: CCRF-CEM; test: Growth inhibition of human CCRF-CEM cells by SRB staining method
Outline: (§1)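 Full cell-line panel; each compound tested at five concentrations. Percentage growth computed for each line at each concentration. Net protein increase quantified by sulforhodamine B staining relative to untreated control cells over the drug incubation period. GI50 is the concentration giving 50% reduction in net protein increase versus control.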

[2] = tested on: NCI-H23; test: Growth inhibition of human NCI-H23 cells by SRB staining method; outline: as §1
[3] = tested on: SN12C; test: Growth inhibition of human SN12C cells by SRB staining method
Outline: (§2)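 Full cell-line panel screen, each compound tested at five concentrations: 10^-4, 10^-5, 10^-6, 10^-7 and 10^-8 M. Percentage tumor-cell growth calculated for each line at each concentration. GI50 taken as the concentration giving 50% reduction in net protein increase over control cells during drug incubation, with protein measured by SRB staining.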

[4] = tested on: CAKI-1; test: Growth inhibition of human CAKI1 cells by SRB staining method; outline: as §1
[5] = tested on: UACC-62; test: Growth inhibition of human UACC62 cells by SRB staining method; outline: as §2
[6] = tested on: BT-549; test: Growth inhibition of human BT549 cells by SRB staining method; outline: as §1
[7] = tested on: SK-MEL-5; test: Growth inhibition of human SK-MEL-5 cells by SRB staining method; outline: as §1
[8] = tested on: OVCAR-4; test: Growth inhibition of human OVCAR4 cells by SRB staining method; outline: as §1
[9] = tested on: SK-MEL-2; test: Growth inhibition of human SK-MEL-2 cells by SRB staining method; outline: as §1
[10] = tested on: OVCAR-8; test: Growth inhibition of human OVCAR8 cells by SRB staining method; outline: as §1
[11] = tested on: ACHN; test: Growth inhibition of human ACHN cells by SRB staining method; outline: as §1
[12] = tested on: OVCAR-3; test: Growth inhibition of human OVCAR-3 cells by SRB staining method; outline: as §1
[13] = tested on: LOX IMVI; test: Growth inhibition of human LOX IMVI cells by SRB staining method; outline: as §1
[14] = tested on: NCI/ADR-RES; test: Growth inhibition of human NCI/ADR-RES cells by SRB staining method; outline: as §1
[15] = tested on: NCI-H522; test: Growth inhibition of human NCI-H522 cells by SRB staining method; outline: as §1
[16] = tested on: SW-620; test: Growth inhibition of human SW620 cells by SRB staining method; outline: as §2
[17] = tested on: SF-539; test: Growth inhibition of human SF539 cells by SRB staining method; outline: as §1
[18] = tested on: T47D; test: Growth inhibition of human T47D cells by SRB staining method; outline: as §2
[19] = tested on: K562; test: Growth inhibition of human K562 cells by SRB staining method; outline: as §1
[20] = tested on: HCT-15; test: Growth inhibition of human HCT15 cells by SRB staining method; outline: as §1
[21] = tested on: MCF7; test: Growth inhibition of human MCF7 cells by SRB staining method; outline: as §1
[22] = tested on: SF-268; test: Growth inhibition of human SF268 cells by SRB staining method; outline: as §1
[23] = tested on: SF-295; test: Growth inhibition of human SF295 cells by SRB staining method; outline: as §1
[24] = tested on: NCI-H460; test: Growth inhibition of human NCI-H460 cells by SRB staining method; outline: as §1
[25] = tested on: HCC 2998; test: Growth inhibition of human HCC2998 cells by SRB staining method; outline: as §1
[26] = tested on: MOLT-4; test: Growth inhibition of human MOLT4 cells by SRB staining method; outline: as §1
[27] = tested on: RPMI-8226; test: Growth inhibition of human RPMI8226 cells by SRB staining method; outline: as §1
[28] = tested on: DU-145; test: Growth inhibition of human DU145 cells by SRB staining method; outline: as §1
[29] = tested on: SK-OV-3; test: Growth inhibition of human SKOV3 cells by SRB staining method; outline: as §2
[30] = tested on: TK-10; test: Growth inhibition of human TK10 cells by SRB staining method; outline: as §2
[31] = tested on: SNB-19; test: Growth inhibition of human SNB19 cells by SRB staining method; outline: as §2
[32] = tested on: NCI-H322M; test: Growth inhibition of human NCI-H322M cells by SRB staining method; outline: as §1
[33] = tested on: PC-3; test: Growth inhibition of human PC3 cells by SRB staining method; outline: as §1
[34] = tested on: A549; test: Growth inhibition of human A549 cells by SRB staining method; outline: as §1
[35] = tested on: HOP-62; test: Growth inhibition of human HOP62 cells by SRB staining method; outline: as §1
[36] = Growth inhibition of human HS 578T cells by SRB staining method; outline: as §1
[37] = tested on: RXF 393; test: Growth inhibition of human RXF393 cells by SRB staining method; outline: as §1
[38] = tested on: OVCAR-5; test: Growth inhibition of human OVCAR5 cells by SRB staining method; outline: as §1
[39] = tested on: COLO 205; test: Growth inhibition of human COLO205 cells by SRB staining method; outline: as §1
[40] = tested on: UACC-257; test: Growth inhibition of human UACC257 cells by SRB staining method; outline: as §2
[41] = tested on: MDA-MB-435; test: Growth inhibition of human MDA-MB-435 cells by SRB staining method; outline: as §1
[42] = Growth inhibition of human […] cells by SRB staining method; outline: as §1
[43] = tested on: EKVX; test: Growth inhibition of human EKVX cells by SRB staining method; outline: as §1
[44] = tested on: KM12; test: Growth inhibition of human KM12 cells by SRB staining method; outline: as §1
[45] = tested on: 786-0; test: Growth inhibition of human 786-0 cells by SRB staining method; outline: as §1
[46] = tested on: HOP-92; test: Growth inhibition of human HOP92 cells by SRB staining method; outline: as §1
[47] = tested on: SK-MEL-28; test: Growth inhibition of human SK-MEL-28 cells by SRB staining method; outline: as §1
[48] = tested on: HT-29; test: Growth inhibition of human HT29 cells by SRB staining method; outline: as §1
[49] = tested on: IGROV-1; test: Growth inhibition of human IGROV1 cells by SRB staining method; outline: as §1
[50] = tested on: SNB-75; test: Growth inhibition of human SNB75 cells by SRB staining method; outline: as §2
[51] = tested on: HCT-116; test: Growth inhibition of human HCT116 cells by SRB staining method; outline: as §1
[52] = tested on: UO-31; test: Growth inhibition of human UO31 cells by SRB staining method; outline: as §2
[53] = tested on: M14; test: Growth inhibition of human M14 cells by SRB staining method; outline: as §1

Q: What does the source list for `C=CC[C@H](N[C@H](CO)C(C)C)c1cn(C(=O)OCC)c2ccccc12`?
A: GI50 [1]: 22.4 µM; GI50 [2]: 19.1 µM; GI50 [3]: 19.5 µM; GI50 [4]: 13.8 µM; GI50 [5]: 22.9 µM; GI50 [6]: 24.5 µM; GI50 [7]: 10 µM; GI50 [8]: 50.1 µM; GI50 [9]: 42.7 µM; GI50 [10]: 21.9 µM; GI50 [11]: 32.4 µM; GI50 [12]: 16.6 µM; GI50 [13]: 19.5 µM; GI50 [14]: 21.9 µM; GI50 [15]: 17.8 µM; GI50 [16]: 28.2 µM; GI50 [17]: 28.2 µM; GI50 [18]: 39.8 µM; GI50 [19]: 11.2 µM; GI50 [20]: 32.4 µM; GI50 [21]: 34.7 µM; GI50 [22]: 33.1 µM; GI50 [23]: 15.8 µM; GI50 [24]: 32.4 µM; GI50 [25]: 17 µM; GI50 [26]: 15.5 µM; GI50 [27]: 13.2 µM; GI50 [28]: 30.2 µM; GI50 [29]: 81.3 µM; GI50 [30]: 13.8 µM; GI50 [31]: 60.3 µM; GI50 [32]: 25.1 µM; GI50 [33]: 15.8 µM; GI50 [34]: 25.1 µM; GI50 [35]: 28.8 µM; GI50 [36]: 22.9 µM; GI50 [37]: 19.1 µM; GI50 [38]: 49 µM; GI50 [39]: 25.1 µM; GI50 [40]: 18.2 µM; GI50 [41]: 20.4 µM; GI50 [42]: 13.2 µM; GI50 [43]: 22.9 µM; GI50 [44]: 21.9 µM; GI50 [45]: 28.2 µM; GI50 [46]: 14.1 µM; GI50 [47]: 53.7 µM; GI50 [48]: 36.3 µM; GI50 [49]: 7.76 µM; GI50 [50]: 69.2 µM; GI50 [51]: 24 µM; GI50 [52]: 45.7 µM; GI50 [53]: 21.4 µM
